Measurements taken from ChEMBL document CHEMBL4007505 (J Med Chem, 2017).
Active and inactive are the calls of the source. The calls are words filed in the database; no cut-off is given here.

How the values were obtained:
[1] = target: T1, Sodium-dependent dopamine transporter (Homo sapiens, UniProt Q01959); experiment: Inhibition of [3H]WIN35,428 binding to recombinant human DAT expressed in HEK293 cell membranes at 10 uM pre-incubated for 10 mins before radioligand addition and measured 90 mins after radioligand addition by micro beta scintillation counting analysis relative to control
[2] = target: T2, Sodium-dependent noradrenaline transporter (Homo sapiens, UniProt P23975); experiment: Enhancing of [3H]mazindol binding to recombinant human NET expressed in HEK293 cell membranes preincubated for 10 mins followed by radioligand addition measured after 90 mins by micro beta scintillation counting analysis
[3] = target: T1, Sodium-dependent dopamine transporter; experiment: Enhancing of [3H]mazindol binding to recombinant human DAT expressed in HEK293 cell membranes preincubated for 10 mins followed by radioligand addition measured after 90 mins by micro beta scintillation counting analysis; parameters: concentration or dose not given beside the values; settings: for EC50: read-out: EC50
In short: (§1)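 Membranes of HEK-293 cells stably expressing hDAT, hNET or hSERT. […] Compound preincubated 10 min at room temperature, then [125I]23 (40-80 pM final) or [3H]26 (1-3 nM for DAT and NET, 10-13 nM for SERT) added. Incubated 90 min at room temperature in the dark, then filtered. EC50 or Ki; mean ± SEM.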

[4] = target: Sodium-dependent dopamine transporter (Mus musculus) (UniProt Q61327); experiment: (§2) Enhancing of [125I]RTI-55 binding to mouse DAT expressed in HEK293 cells preincubated for 10 mins followed by radioligand addition measured after 90 mins by micro beta scintillation counting analysis; type: cell-based
In short: (§3)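 Membranes preincubated 10 min at room temperature with compound in Krebs-HEPES buffer pH 7.4, then [125I]23 at fixed 45-50 pM for 90 min in the dark, filtered. […] EC50 and % control binding; mean ± SEM.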

[5] = target: T3, Sodium-dependent dopamine transporter (Mus musculus, UniProt Q61327); experiment: as §2; type: cell-based; in short: as §3
[6] = target: T3, Sodium-dependent dopamine transporter; experiment: Inhibition of mouse DAT expressed in HEK293 cells assessed as reduction in [3H]-DA uptake; type: cell-based
[7] = target: T4, Sodium-dependent serotonin transporter (Homo sapiens, UniProt P31645); experiment: Enhancing of [125I]RTI-55 binding to recombinant human SERT expressed in HEK293 cell membranes preincubated for 10 mins followed by radioligand addition measured after 90 mins by micro beta scintillation counting analysis; settings: for EC50: read-out: EC50
[8] = target: T1, Sodium-dependent dopamine transporter; experiment: Enhancing of [3H]WIN35,428 binding to recombinant human DAT expressed in HEK293 cell membranes at 10 uM pre-incubated for 10 mins before radioligand addition and measured 90 mins after radioligand addition by micro beta scintillation counting analysis relative to control
[9] = target: T5, Adenosine receptor A3 (Mus musculus) (UniProt Q61618); experiment: Displacement of [125I]N6-(4-amino-3-iodobenzyl)adenosine-5'-N-methyluronamide from mouse A3AR expressed in HEK293T cells at 10 uM pre-incubated for 10 mins before radioligand addition and measured 90 mins after radioligand addition by micro beta scintillation counting analysis relative to control; type: cell-based
T5 sequence (whole entry): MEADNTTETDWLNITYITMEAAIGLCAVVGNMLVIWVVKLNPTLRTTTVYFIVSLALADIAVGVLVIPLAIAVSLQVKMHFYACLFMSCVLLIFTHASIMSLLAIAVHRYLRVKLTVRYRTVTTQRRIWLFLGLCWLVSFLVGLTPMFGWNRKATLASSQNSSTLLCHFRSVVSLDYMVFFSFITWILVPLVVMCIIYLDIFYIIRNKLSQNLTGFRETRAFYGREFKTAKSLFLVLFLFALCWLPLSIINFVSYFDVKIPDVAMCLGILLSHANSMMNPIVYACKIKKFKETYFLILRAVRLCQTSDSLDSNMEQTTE

Adenosine receptor A3 [10] = target: T6, Adenosine receptor A3 (Homo sapiens, UniProt P0DMS8); experiment: Displacement of [125I]N6-(4-amino-3-iodobenzyl)adenosine-5'-N-methyluronamide from human A3AR expressed in HEK293T cells pre-incubated for 10 mins before radioligand addition and measured 90 mins after radioligand addition by micro beta scintillation counting analysis relative to control; type: cell-based, HEK-293T
T6 sequence (P0DMS8 whole entry): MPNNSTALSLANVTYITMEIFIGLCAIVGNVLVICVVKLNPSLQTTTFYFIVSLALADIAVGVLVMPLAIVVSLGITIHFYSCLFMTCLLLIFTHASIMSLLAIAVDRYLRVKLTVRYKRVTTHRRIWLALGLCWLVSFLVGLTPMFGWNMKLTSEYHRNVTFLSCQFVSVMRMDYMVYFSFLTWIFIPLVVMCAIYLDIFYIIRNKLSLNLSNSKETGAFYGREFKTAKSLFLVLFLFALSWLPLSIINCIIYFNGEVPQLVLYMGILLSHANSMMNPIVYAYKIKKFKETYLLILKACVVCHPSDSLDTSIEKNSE

[11] = target: T4, Sodium-dependent serotonin transporter; experiment: Enhancing of [3H]mazindol binding to recombinant human SERT expressed in HEK293 cell membranes preincubated for 10 mins followed by radioligand addition measured after 90 mins by micro beta scintillation counting analysis
Target sequence in this assay (P31645 whole entry): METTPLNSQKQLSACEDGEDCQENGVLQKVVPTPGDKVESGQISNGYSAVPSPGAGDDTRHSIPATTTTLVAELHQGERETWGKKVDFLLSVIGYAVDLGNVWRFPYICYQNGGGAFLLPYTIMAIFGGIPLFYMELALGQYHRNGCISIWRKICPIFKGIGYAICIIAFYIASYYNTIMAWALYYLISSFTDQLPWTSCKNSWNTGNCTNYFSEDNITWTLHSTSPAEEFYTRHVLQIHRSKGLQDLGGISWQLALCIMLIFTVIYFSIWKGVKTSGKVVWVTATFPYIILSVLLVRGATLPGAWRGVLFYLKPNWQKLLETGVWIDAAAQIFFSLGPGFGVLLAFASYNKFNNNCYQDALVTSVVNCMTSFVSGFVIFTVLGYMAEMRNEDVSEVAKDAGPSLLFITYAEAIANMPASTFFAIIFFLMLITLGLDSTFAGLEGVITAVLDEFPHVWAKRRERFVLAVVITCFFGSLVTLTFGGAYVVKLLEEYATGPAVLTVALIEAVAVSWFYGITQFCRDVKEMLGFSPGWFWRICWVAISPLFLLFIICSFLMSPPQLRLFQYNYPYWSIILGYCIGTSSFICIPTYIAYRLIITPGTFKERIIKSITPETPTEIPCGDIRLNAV

[12] = target: T1, Sodium-dependent dopamine transporter; experiment: Inhibition of recombinant human DAT expressed in HEK293 cell […] as reduction in [3H]-DA uptake incubated for 22 mins by micro beta scintillation counting analysis
[13] = target: T2, Sodium-dependent noradrenaline transporter; experiment: Enhancing of [125I]RTI-55 binding to recombinant human NET expressed in HEK293 cell membranes preincubated for 10 mins followed by radioligand addition measured after 90 mins by micro beta scintillation counting analysis; parameters: concentration or dose not given beside the values; settings: for EC50: read-out: EC50
[14] = target: T2, Sodium-dependent noradrenaline transporter; experiment: Inhibition of recombinant human NET expressed in HEK293 […] assessed as reduction in [3H]-norepinephrine uptake incubated for 22 mins by micro beta scintillation counting analysis
[15] = target: T1, Sodium-dependent dopamine transporter; experiment: Enhancing of [125I]RTI-55 binding to recombinant human DAT expressed in HEK293 cell membranes preincubated for 10 mins followed by radioligand addition measured after 90 mins by micro beta scintillation counting analysis; parameters: concentration or dose not given beside the values; settings: for EC50: read-out: EC50; in short: as §1
[16] = target: T1, Sodium-dependent dopamine transporter; experiment: Enhancing of [3H]WIN35,428 binding to recombinant human DAT expressed in HEK293 cell membranes pre-incubated for 10 mins before radioligand addition and measured 90 mins after radioligand addition by micro beta scintillation counting analysis relative to control
[17] = target: T7, 5-hydroxytryptamine receptor 2C (Homo sapiens, UniProt P28335); experiment: Displacement of [3H]Mesulergine from human 5-HT2C receptor
T7 sequence (P28335 whole entry): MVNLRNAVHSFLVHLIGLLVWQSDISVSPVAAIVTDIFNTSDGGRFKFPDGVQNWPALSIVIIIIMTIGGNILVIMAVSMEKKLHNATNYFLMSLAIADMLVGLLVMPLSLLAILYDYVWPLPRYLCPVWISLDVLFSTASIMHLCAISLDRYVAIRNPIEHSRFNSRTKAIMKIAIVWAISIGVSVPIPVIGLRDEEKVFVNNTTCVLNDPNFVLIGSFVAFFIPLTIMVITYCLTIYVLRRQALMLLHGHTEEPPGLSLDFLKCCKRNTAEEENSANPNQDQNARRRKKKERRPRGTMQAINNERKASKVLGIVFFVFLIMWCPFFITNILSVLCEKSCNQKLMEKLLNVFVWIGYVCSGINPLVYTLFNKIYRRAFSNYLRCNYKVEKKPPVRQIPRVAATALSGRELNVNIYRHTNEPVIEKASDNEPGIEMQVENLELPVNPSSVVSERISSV

Adenosine receptor A3 [18] = target: T8, Adenosine receptor A3 (Mus musculus, UniProt Q61618); experiment: Displacement of [125I]N6-(4-amino-3-iodobenzyl)adenosine-5'-N-methyluronamide from mouse A3AR expressed in HEK293T cells pre-incubated for 10 mins before radioligand addition and measured 90 mins after radioligand addition by micro beta scintillation counting analysis relative to control; type: cell-based
T8 sequence (Q61618 whole entry): T5 sequence (whole entry)

T2 sequence (P23975 whole entry): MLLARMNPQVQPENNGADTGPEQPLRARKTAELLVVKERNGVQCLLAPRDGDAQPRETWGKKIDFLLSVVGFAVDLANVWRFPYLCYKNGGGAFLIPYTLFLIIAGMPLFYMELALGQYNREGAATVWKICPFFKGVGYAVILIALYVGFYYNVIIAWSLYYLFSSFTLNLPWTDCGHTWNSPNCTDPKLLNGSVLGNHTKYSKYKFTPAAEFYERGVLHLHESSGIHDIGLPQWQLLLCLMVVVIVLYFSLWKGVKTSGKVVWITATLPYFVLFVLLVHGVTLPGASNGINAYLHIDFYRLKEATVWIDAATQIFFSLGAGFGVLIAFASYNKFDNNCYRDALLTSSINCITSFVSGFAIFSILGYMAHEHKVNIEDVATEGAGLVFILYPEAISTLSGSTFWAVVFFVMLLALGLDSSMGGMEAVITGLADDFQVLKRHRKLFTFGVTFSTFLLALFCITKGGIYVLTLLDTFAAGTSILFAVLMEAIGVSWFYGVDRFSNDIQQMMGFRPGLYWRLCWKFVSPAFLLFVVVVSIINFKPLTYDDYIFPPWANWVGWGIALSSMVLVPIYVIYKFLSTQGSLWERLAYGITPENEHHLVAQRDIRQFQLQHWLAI
T1 sequence (Q01959 whole entry): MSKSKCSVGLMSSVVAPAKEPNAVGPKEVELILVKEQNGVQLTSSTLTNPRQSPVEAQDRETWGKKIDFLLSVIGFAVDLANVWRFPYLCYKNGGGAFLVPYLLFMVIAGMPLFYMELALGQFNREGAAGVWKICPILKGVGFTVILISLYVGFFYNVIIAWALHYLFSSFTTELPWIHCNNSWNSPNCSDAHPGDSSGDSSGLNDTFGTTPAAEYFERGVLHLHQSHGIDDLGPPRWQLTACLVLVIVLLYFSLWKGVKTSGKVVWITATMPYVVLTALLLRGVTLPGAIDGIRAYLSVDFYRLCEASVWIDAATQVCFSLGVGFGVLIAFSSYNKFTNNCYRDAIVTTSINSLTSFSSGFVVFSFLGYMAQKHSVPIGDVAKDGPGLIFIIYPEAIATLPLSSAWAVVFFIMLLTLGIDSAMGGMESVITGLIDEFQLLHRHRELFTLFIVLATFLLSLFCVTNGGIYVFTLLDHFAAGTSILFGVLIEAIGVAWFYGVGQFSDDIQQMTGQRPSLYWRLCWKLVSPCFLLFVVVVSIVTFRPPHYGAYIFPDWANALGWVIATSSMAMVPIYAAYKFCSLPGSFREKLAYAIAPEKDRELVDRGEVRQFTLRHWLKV
T3 sequence (Q61327 whole entry): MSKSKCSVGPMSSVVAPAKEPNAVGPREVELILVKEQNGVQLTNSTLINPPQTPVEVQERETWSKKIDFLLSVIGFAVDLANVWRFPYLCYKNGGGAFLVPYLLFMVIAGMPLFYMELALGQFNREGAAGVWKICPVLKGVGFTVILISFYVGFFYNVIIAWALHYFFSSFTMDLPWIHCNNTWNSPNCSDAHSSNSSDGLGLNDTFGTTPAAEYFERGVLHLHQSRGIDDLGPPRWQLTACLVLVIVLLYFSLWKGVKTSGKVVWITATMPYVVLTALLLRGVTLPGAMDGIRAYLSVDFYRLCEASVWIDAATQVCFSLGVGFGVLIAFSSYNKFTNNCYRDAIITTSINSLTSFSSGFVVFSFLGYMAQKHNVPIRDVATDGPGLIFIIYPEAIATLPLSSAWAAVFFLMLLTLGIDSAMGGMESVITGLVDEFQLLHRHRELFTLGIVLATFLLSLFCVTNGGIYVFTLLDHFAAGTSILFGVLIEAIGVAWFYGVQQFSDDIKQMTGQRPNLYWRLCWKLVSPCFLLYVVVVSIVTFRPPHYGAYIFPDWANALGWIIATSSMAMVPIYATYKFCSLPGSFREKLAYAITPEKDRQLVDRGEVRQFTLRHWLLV
Sodium-dependent dopamine transporter (Mus musculus), sequence (Q61327 whole entry): as above

| SMILES | inhibition [1] | Activity [8] | inhibition [9] | Ki (Adenosine receptor A3 [10]) | EC50 [16] | also measured |
| --- | --- | --- | --- | --- | --- | --- |
| CCOC(=O)[C@@]12C[C@@H]1[C@@H](n1cnc3c(NC)nc(C#Cc4ccc(Cl)s4)nc31)[C@H](O)[C@@H]2O | inactive | 539% | 45% | 14.5 nM | – | Activity [2]: inactive; Activity [3]: 455%; EC50 [3]: 267 nM; Emax [4]: 1560%; EC50 [5]: 1070 nM; IC50 [6]: 1170 nM; Activity [7]: inactive; EC50 [7]: > 10000 nM; EC50 [11]: > 10000 nM; IC50 [12]: 107 nM; Activity [13]: 365%; EC50 [13]: 490 nM; IC50 [14]: 3980 nM; Activity [15]: 434%; EC50 [15]: 34 nM |
| CNc1nc(C#Cc2ccc(Cl)s2)nc2c1ncn2[C@H]1[C@H](O)[C@H](O)[C@]2(C(=O)O)C[C@H]12 | inactive | 50% | 0% | – | > 1000 nM | – |
| CNc1nc(C#Cc2ccc(Cl)s2)nc2c1ncn2[C@H]1[C@H](O)[C@H](O)[C@]2(C(=O)NCCN)C[C@H]12 | inactive | 136% | 0% | 156 nM | > 1000 nM | – |
| CCCCOC(=O)[C@@]12C[C@@H]1[C@@H](n1cnc3c(NC)nc(C#Cc4ccc(Cl)s4)nc31)[C@H](O)[C@@H]2O | inactive | 285% | 54% | 17.5 nM | 1200 nM | – |
| CNc1nc(C#Cc2ccc(Br)s2)nc2c1ncn2[C@H]1[C@H](O)[C@H](O)[C@]2(C(=O)OC)C[C@H]12 | inactive | 370% | 57% | 8.56 nM | – | Activity [2]: inactive; Activity [3]: 520%; EC50 [3]: 308 nM; Activity [7]: inactive; EC50 [7]: > 10000 nM; Ki [17]: 258 nM; EC50 [11]: > 10000 nM; IC50 [12]: 246 nM; Activity [13]: 293%; EC50 [13]: 400 nM; IC50 [14]: 3560 nM; Activity [15]: 374%; EC50 [15]: 53.5 nM |
| CCOC(=O)[C@@]12C[C@@H]1[C@@H](n1cnc3c(NC)nc(C#Cc4ccc(Br)s4)nc31)[C@H](O)[C@@H]2O | inactive | 430% | – | 6.42 nM | 400 nM | Ki (Adenosine receptor A3 [18]): 1800 nM |
| CNc1nc(C#Cc2ccc(Cl)s2)nc2c1ncn2[C@H]1[C@H](O)[C@H](O)[C@]2(C(=O)OC(C)C)C[C@H]12 | 36% | inactive | 30% | 42.9 nM | > 1000 nM | Ki [17]: 430 nM |
| CNc1nc(C#Cc2ccc(Cl)s2)nc2c1ncn2[C@H]1[C@H](O)[C@H](O)[C@]2(C(=O)OCCC3CCCCC3)C[C@H]12 | – | inactive | 5% | 770 nM | – | – |
| CCCOC(=O)[C@@]12C[C@@H]1[C@@H](n1cnc3c(NC)nc(C#Cc4ccc(Cl)s4)nc31)[C@H](O)[C@@H]2O | inactive | 426% | – | 5.78 nM | – | Activity [2]: inactive; Activity [3]: 347%; EC50 [3]: 535 nM; Activity [7]: inactive; EC50 [7]: > 10000 nM; EC50 [11]: > 10000 nM; IC50 [12]: 1140 nM; Activity [13]: 302%; EC50 [13]: 980 nM; IC50 [14]: 7900 nM; Ki (Adenosine receptor A3 [18]): 2810 nM; Activity [15]: 461%; EC50 [15]: 294 nM |
| CNc1nc(C#Cc2ccc(Cl)s2)nc2c1ncn2[C@H]1[C@H](O)[C@H](O)[C@]2(C(=O)OCCC(C)C)C[C@H]12 | inactive | 196% | 32% | 24.4 nM | – | – |
| CNc1nc(C#Cc2ccc(Cl)s2)nc2c1ncn2[C@H]1[C@H](O)[C@H](O)[C@]2(C(=O)OCCCc3ccccc3)C[C@H]12 | – | inactive | 9% | – | – | – |
| CCNc1cc(C#Cc2ccc(Cl)s2)nc2c1ncn2[C@H]1[C@H](O)[C@H](O)[C@]2(C(=O)NC)C[C@H]12 | – | inactive | – | – | – | – |
